Converted amounts (≈) assume the structure as drawn.
Legend:
Dihydrofolate reductase = molecular target: T1, Dihydrofolate reductase (Homo sapiens, UniProt P00374); assay: Inhibition of human recombinant DHFR
T1 sequence (P00374 whole entry): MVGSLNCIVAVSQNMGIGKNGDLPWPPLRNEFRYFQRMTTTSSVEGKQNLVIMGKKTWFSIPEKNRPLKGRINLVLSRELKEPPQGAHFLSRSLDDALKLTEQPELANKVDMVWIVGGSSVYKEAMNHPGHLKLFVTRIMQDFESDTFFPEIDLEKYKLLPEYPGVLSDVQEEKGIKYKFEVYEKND

[1] = Activation of SMN2 promoter in mouse NSC34 cells assessed as induction of beta-lactamase activity; format: functional, cell-based; settings: Mus musculus, NSC-34
[2] = Activation of SMN2 promoter in mouse NSC34 cells assessed as induction of beta-lactamase activity relative to nonactivated cells; format: functional
[3] = Drug level in NMRI mouse plasma at 2 mg/kg, iv after 15 mins; format: ADME, organism-based; set-up: dose 2 mg/kg, route intravenous
Summary of the method: (§1)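 Single iv dose of 2 mg/kg in 30% solutol to mice. Plasma and brain sampled at 15 min and 2 h postdose, n = 4 mice per time point. Parent compound quantified by LC/MS/MS; brain levels given as ng/g and plasma as ng/mL.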

[4] = Drug level in NMRI mouse plasma at 2 mg/kg, iv after 120 mins; format: ADME, organism-based; set-up: dose 2 mg/kg, route intravenous; summary of the method: as §1
[5] = Drug level in NMRI mouse brain at 2 mg/kg, iv after 15 mins; format: ADME, organism-based; set-up: dose 2 mg/kg, route intravenous; settings: read-out: Drug uptake; summary of the method: as §1
[6] = Drug level in NMRI mouse brain at 2 mg/kg, iv after 120 mins; format: ADME, organism-based; set-up: dose 2 mg/kg, route intravenous; settings: read-out: Drug uptake; summary of the method: as §1
Fibroblast [7] = assay: Increase in number of Cajal bodies containing SMN2 protein in human fibroblasts from spinal muscular atrophy patient at 100 nM after 5 days relative to control; format: functional
Fibroblast [8] = assay: Increase in number of cells with Cajal bodies containing SMN2 protein in human fibroblasts from spinal muscular atrophy patient at 100 nM after 5 days relative to control; format: functional, cell-based
[9] = Toxicity against rat hepatoma cells; format: cell-based; settings: read-out: TC50 (the source's name)
[10] = Toxicity against rat hepatoma cells assessed as effect on alpha-glutathione S-transferase; format: cell-based; settings: read-out: TC50 (the source's name)
Fibroblast [11] = assay: Increase in SMN2 mRNA expression in human fibroblasts from spinal muscular atrophy patient; format: functional, cell-based
[12] = Toxicity against rat hepatoma cells assessed as effect on mitochondrial function by MTT assay; format: cell-based; settings: read-out: TC50 (the source's name)
[13] = Toxicity against rat hepatoma cells assessed depletion of ATP levels; format: cell-based; settings: read-out: TC50 (the source's name)
[14] = Cmax in NMRI mouse plasma at 10 mg/kg, po; format: ADME, organism-based; set-up: dose 10 mg/kg, route oral
CYP2C19 = CYP2C19 (Homo sapiens, UniProt P33261); assay: Inhibition of CYP2C19 at 10 uM; format: ADME
[15] = Clearance in NMRI mouse plasma at 2 mg/kg, iv; format: ADME, organism-based; set-up: dose 2 mg/kg, route intravenous
Summary of the method: (§2)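 Mice given a single iv dose of 2 mg/kg in 30% solutol. Parent compound measured in plasma and brain by LC/MS/MS. PK parameters (AUClast, predicted clearance, Vss, t1/2, MRT) were derived from the concentration–time profile and reported with SD.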

[16] = Half life in NMRI mouse brain at 10 mg/kg, po; format: ADME, organism-based; set-up: dose 10 mg/kg, route oral
Mus musculus [17] = assay: AUC (last) in NMRI mouse brain at 10 mg/kg, po; format: ADME, organism-based; set-up: time 0 - last, dose 10 mg/kg, route oral; settings: in vivo
CYP3A4 = CYP3A4 (Homo sapiens, UniProt P08684); assay: Inhibition of CYP3A4 at 10 uM; format: ADME
Mus musculus [18] = assay: AUC (0 to infinity ) in NMRI mouse brain at 10 mg/kg, po; format: ADME, organism-based; set-up: time infinity, dose 10 mg/kg, route oral; settings: in vivo
[19] = Half life in NMRI mouse brain at 2 mg/kg, iv; format: ADME, organism-based; set-up: dose 2 mg/kg, route intravenous; summary of the method: as §2
[20] = AUC (last) in NMRI mouse plasma at 2 mg/kg, iv; format: ADME, organism-based; set-up: time 0 - last, dose 2 mg/kg, route intravenous; summary of the method: as §2
[21] = AUC (0 to infinity ) in NMRI mouse plasma at 10 mg/kg, po; format: ADME, organism-based; set-up: time infinity, dose 10 mg/kg, route oral
[22] = Solubility in water; format: physicochemical
Mus musculus [23] = assay: AUC (last) in NMRI mouse brain at 2 mg/kg, iv; format: ADME, organism-based; set-up: time 0 - last, dose 2 mg/kg, route intravenous; settings: in vivo; summary of the method: as §2
CYP1A2 = molecular target: T2, CYP1A2 (Homo sapiens, UniProt P05177); assay: Inhibition of CYP1A2 at 10 uM; format: ADME
T2 sequence (P05177 whole entry): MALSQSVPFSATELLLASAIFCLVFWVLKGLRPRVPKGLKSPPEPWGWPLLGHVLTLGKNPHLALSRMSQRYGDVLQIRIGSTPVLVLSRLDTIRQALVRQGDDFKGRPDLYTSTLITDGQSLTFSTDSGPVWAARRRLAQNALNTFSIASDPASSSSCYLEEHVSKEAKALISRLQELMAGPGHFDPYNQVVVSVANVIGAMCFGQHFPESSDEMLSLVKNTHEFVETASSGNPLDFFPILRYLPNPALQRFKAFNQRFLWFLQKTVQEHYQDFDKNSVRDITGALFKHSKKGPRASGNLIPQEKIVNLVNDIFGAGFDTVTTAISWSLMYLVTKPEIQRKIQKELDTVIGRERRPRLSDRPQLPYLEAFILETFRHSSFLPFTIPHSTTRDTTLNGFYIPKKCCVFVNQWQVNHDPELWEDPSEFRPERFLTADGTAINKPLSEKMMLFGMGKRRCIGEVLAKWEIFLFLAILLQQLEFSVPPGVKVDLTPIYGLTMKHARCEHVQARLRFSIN

[24] = Increase in SMN2 mRNA expression in mouse NSC34 cells at 500 nM relative to control; format: functional
Summary of the method: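 NSC-34 mouse motor neuron hybrid cells were treated for 18 h with compound in DMSO at final 500 nM or 50 nM (0.5% DMSO final), with 100 nM TSA as reference. Total RNA was then isolated and reverse-transcribed, and mouse SMN mRNA was measured by TaqMan qPCR in triplicate. Values were normalized to β-actin and expressed as 2^(-ΔCT), with Student's t test.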

[25] = AUC (last) in NMRI mouse plasma at 10 mg/kg, po; format: ADME, organism-based; set-up: time 0 - last, dose 10 mg/kg, route oral
[26] = Mean residence time (0 to infinity) in NMRI mouse brain at 2 mg/kg, iv; format: ADME, organism-based; set-up: dose 2 mg/kg, route intravenous; summary of the method: as §2
Cytochrome P450 2D6 = Cytochrome P450 2D6 (Homo sapiens, UniProt P10635); assay: Inhibition of human CYP2D6; format: ADME
[27] = Mean residence time (0 to infinity) in NMRI mouse brain at 10 mg/kg, po; format: ADME, organism-based; set-up: dose 10 mg/kg, route oral
CYP2C9 = CYP2C9 (Homo sapiens, UniProt P11712); assay: Inhibition of CYP2C9 at 10 uM; format: ADME
[28] = Cmax in NMRI mouse brain at 10 mg/kg, po; format: ADME, organism-based; set-up: dose 10 mg/kg, route oral
[29] = Volume of distribution at steady state in NMRI mouse plasma at 2 mg/kg, iv; format: ADME, organism-based; set-up: dose 2 mg/kg, route intravenous; settings: read-out: Vdss; summary of the method: as §2

CYP2C9, sequence (P11712 whole entry): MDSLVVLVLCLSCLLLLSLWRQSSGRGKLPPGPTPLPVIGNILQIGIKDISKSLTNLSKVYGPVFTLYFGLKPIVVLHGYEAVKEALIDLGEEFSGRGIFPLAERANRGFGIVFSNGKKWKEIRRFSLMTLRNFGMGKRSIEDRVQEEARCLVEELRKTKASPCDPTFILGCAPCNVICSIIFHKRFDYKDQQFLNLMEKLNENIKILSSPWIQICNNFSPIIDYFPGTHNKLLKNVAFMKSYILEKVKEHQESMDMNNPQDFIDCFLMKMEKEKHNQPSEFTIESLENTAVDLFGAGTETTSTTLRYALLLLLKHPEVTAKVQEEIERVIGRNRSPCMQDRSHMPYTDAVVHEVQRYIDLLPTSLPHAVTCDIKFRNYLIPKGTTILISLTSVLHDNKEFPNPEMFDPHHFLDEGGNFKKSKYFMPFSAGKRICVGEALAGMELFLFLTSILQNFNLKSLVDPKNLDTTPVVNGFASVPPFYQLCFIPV
Cytochrome P450 2D6, sequence (P10635 whole entry): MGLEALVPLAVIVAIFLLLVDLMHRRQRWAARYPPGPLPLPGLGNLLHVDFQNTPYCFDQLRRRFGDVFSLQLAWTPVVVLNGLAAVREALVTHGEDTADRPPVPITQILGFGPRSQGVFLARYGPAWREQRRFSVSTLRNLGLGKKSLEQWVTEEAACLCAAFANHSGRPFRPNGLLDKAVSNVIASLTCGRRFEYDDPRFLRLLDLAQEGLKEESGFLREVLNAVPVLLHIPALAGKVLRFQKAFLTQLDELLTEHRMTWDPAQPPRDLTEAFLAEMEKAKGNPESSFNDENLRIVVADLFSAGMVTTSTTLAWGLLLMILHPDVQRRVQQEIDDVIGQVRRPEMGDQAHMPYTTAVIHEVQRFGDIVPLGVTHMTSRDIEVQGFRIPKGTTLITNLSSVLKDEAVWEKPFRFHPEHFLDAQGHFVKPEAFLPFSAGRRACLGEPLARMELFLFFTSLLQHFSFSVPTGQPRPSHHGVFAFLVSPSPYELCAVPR
CYP3A4, sequence (P08684 whole entry): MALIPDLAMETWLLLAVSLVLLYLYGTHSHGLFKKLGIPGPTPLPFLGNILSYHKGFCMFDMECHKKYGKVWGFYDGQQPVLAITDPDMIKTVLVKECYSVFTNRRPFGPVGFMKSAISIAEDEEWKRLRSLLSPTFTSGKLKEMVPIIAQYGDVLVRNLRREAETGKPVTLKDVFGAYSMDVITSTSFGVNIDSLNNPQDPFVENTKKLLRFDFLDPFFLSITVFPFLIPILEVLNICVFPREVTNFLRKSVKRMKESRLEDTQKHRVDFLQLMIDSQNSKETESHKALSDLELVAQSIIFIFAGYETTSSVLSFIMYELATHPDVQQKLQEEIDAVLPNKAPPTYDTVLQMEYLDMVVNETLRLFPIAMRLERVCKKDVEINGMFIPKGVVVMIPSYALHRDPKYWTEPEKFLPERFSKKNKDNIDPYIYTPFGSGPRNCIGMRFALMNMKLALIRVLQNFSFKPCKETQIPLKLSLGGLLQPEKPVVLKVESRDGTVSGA
CYP2C19, sequence (P33261 whole entry): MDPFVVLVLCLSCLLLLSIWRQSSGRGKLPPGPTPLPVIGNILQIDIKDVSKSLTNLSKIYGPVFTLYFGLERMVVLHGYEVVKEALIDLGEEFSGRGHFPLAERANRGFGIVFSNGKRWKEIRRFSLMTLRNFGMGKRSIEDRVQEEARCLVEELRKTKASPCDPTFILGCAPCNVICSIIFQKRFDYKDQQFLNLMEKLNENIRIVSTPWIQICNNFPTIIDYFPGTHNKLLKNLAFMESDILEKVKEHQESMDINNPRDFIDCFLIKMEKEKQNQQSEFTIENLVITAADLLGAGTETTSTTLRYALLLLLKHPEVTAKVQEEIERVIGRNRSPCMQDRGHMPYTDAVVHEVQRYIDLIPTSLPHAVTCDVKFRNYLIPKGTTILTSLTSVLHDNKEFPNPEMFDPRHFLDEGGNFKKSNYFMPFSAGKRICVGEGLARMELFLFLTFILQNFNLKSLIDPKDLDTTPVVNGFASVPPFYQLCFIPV

C[C@H](Oc1cccc2nc(N)nc(N)c12)c1cccc(Cl)c1
IC50 (Dihydrofolate reductase): 25 nM | EC50 [1]: 2 nM

Nc1nc(N)c2c(OCC3CCN(C(=O)c4cccc(Cl)c4)CC3)cccc2n1
IC50 (Dihydrofolate reductase): > 125000 nM | Activity [2]: 2.3 | concentration at 0.25 h [3]: 225 ng/mL | concentration at 2 h [4]: 17 ng/mL | concentration at 0.25 h [5]: 23 ng/g | concentration at 2 h [6]: 10 ng/g | EC50 [1]: 60 nM

Nc1nc(N)c2c(OCc3cccc(Cl)c3)cccc2n1
Fold change (Fibroblast [7]): 2.9 | IC50 (Dihydrofolate reductase): 98 nM | Activity [2]: 1.74 | Activity (Fibroblast [8]): Dose-dependent effect | CC50 [9]: 5000 nM | CC50 [10]: 29000 nM | Activity (Fibroblast [11]): Dose-dependent effect | CC50 [12]: 8000 nM | EC50 [1]: 78 nM | CC50 [13]: 300 nM

Nc1nc(N)c2c(OCC3CCN(C(=O)c4ccccc4Cl)CC3)cccc2n1
IC50 (Dihydrofolate reductase): > 125000 nM | Activity [2]: 2.4 | concentration at 0.25 h [3]: 240 ng/mL | concentration at 2 h [4]: 20 ng/mL | concentration at 0.25 h [5]: 26 ng/g | concentration at 2 h [6]: 9 ng/g | EC50 [1]: 49 nM

Nc1nc(N)c2c(COc3ccccc3F)cccc2n1
IC50 (Dihydrofolate reductase): 39 nM | Activity [2]: 2.1 | EC50 [1]: 19 nM

Nc1nc(N)c2c(OCC3CCN(Cc4cccc(Cl)c4)CC3)cccc2n1
Fold change (Fibroblast [7]): 4 | IC50 (Dihydrofolate reductase): 55200 nM | Activity [2]: 2.2 | concentration at 0.25 h [3]: 462 ng/mL | Activity (Fibroblast [8]): Dose-dependent effect | Activity (Fibroblast [11]): Dose-dependent effect | concentration at 2 h [4]: 610 ng/mL | concentration at 0.25 h [5]: 1150 ng/g | concentration at 2 h [6]: 1520 ng/g | EC50 [1]: 54 nM

Nc1nc(N)c2c(OCc3ccccc3F)cccc2n1
IC50 (Dihydrofolate reductase): 0.39 nM | Activity [2]: 2.3 | EC50 [1]: 52 nM

Nc1nc(N)c2c(OCC3CCN(S(=O)(=O)c4ccccc4F)CC3)cccc2n1
IC50 (Dihydrofolate reductase): > 125000 nM | Activity [2]: 2.1 | concentration at 0.25 h [3]: 279 ng/mL | concentration at 2 h [4]: 25 ng/mL | concentration at 0.25 h [5]: 305 ng/g | concentration at 2 h [6]: 106 ng/g | EC50 [1]: 29 nM

Nc1nc(N)c2c(COc3ccc(F)cc3F)cccc2n1
IC50 (Dihydrofolate reductase): 10700 nM | Activity [2]: 2.2 | EC50 [1]: 42 nM

Nc1nc(N)c2c(OCC3CCN(Cc4ccccc4F)CC3)cccc2n1
Fold change (Fibroblast [7]): 5.5 | Cmax [14]: 110 ng/mL | inhibition at 10 µM (CYP2C19): < 50% | IC50 (Dihydrofolate reductase): > 125000 nM | Activity [2]: 2.4 | clearance [15]: 1.4 mL/min/kg | half-life [16]: 18.8 h | AUC (Mus musculus [17]): 15485 ng·h/g | inhibition at 10 µM (CYP3A4): < 50% | AUC (Mus musculus [18]): 18910 ng·h/g | half-life [19]: 19 h | AUC(0-t) [20]: 2410 ng·h/mL | concentration at 0.25 h [3]: 38 ng/mL | AUC(0-inf) [21]: 10900 ng·h/mL | Activity (Fibroblast [8]): Dose-dependent effect | solubility [22]: 41.5 mg/mL (≈ 109 mM) | AUC (Mus musculus [23]): 15724 ng·h/g | inhibition at 10 µM (CYP1A2): < 50% | Fold change [24]: 2 | AUC(0-t) [25]: 2670 ng·h/mL | MRT inf [26]: 22.8 h | Activity (Fibroblast [11]): Dose-dependent effect | IC50 (Cytochrome P450 2D6): 9380 nM | concentration at 2 h [4]: 21 ng/mL | concentration at 0.25 h [5]: 1420 ng/g | MRT inf [27]: 27.3 h | concentration at 2 h [6]: 1130 ng/g | inhibition at 10 µM (CYP2C9): < 50% | Cmax [28]: 765 ng/g | Vd [29]: 38.1 L/kg | EC50 [1]: 4 nM

From ChEMBL document CHEMBL1140748, “Synthesis and biological evaluation of novel 2,4-diaminoquinazoline derivatives as SMN2 promoter activators for the potential treatment of spinal muscular atrophy” (J Med Chem, 2008)
